Reference: ChEMBL document CHEMBL3421565, “β-D-2'-C-Methyl-2,6-diaminopurine Ribonucleoside Phosphoramidates are Potent and Selective Inhibitors of Hepatitis C Virus (HCV) and Are Bioconverted Intracellularly to Bioactive 2,6-Diaminopurine and Guanosine 5'-Triphosphate Forms” (J Med Chem, 2015)

Legend:
Hepatitis C virus [1] = assay: Antiviral activity against HCV infected in human HuH7 cells assessed as reduction in replicon RNA levels incubated for 5 days by RT-PCR assay; type: functional, organism-based, Hepacivirus hominis; conditions: Huh-7, 120 h
In short: (§1)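 Huh-7 clone B cells carrying HCV replicon RNA, seeded at 3000 cells/well; compounds added in dose response in triplicate right after seeding. Incubated 5 days at 37 °C, 5% CO₂. Total RNA extracted; replicon RNA and rRNA internal control co-amplified by one-step multiplex real-time RT-PCR. Antiviral effect taken as ΔCt versus no-drug control; cytotoxicity read from rRNA reduction.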

Vero = assay: Cytotoxicity against African green monkey Vero cells assessed as reduction in cell viability incubated for 5 days by Cell-titer 96 aqueous one solution cell proliferation assay; type: cell-based; conditions: chlorocebus sabaeus, vero, 120 h
[2] = Toxicity in human PC3 cells assessed as effect on GAPDH levels at 100 uM; type: cell-based; conditions: pc-3, 100 µM
[3] = Toxicity in human PC3 cells assessed as effect on thymidine uptake at 100 uM; type: cell-based; conditions: pc-3, 100 µM
HepG2 [4] = assay: Mitochondrial toxicity in human HepG2 cells assessed as effect on mitochondrial cytochrome c oxidase subunit 2 DNA level incubated for 14 days by real-time PCR method; type: cell-based; conditions: hepg2, 336 h
In short: (§2)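 HepG2 cells in DMEM with 4.5 g/L glucose and 10% heat-inactivated FBS, seeded at 5000 cells/well on collagen; compounds added 1 day later at final 1–50 μM. Medium and compound renewed every 3–4 days for 14 days; duplicates in two independent experiments. COXII mtDNA and nuclear β-actin DNA measured by real-time PCR, normalised to untreated control; IC₅₀ calculated.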

HepG2 [5] = assay: Mitochondrial toxicity in human HepG2 cells assessed as effect on nuclear beta-actin DNA level incubated for 14 days by real-time PCR method; type: cell-based; conditions: hepg2, 336 h; in short: as §2
HepG2 [6] = assay: Mitochondrial toxicity in human HepG2 cells assessed as induction of lactic acid levels at 1 uM incubated for 14 days; type: cell-based; conditions: hepg2, 336 h
In short: (§3)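 After 14 days of HepG2 exposure to compound (same culture regimen as the mtDNA assay), lactic acid in culture supernatant quantified with a D-/L-lactic acid kit by absorbance. Results expressed as % lactic acid over % nuclear DNA (β-actin control); mean of triplicates from a single plate.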

HepG2 [7] = assay: Mitochondrial toxicity in human HepG2 cells assessed as induction of lactic acid levels at 10 uM incubated for 14 days; type: cell-based; conditions: hepg2, 336 h; in short: as §3
HepG2 [8] = assay: Mitochondrial toxicity in human HepG2 cells assessed as induction of lactic acid levels at 50 uM incubated for 14 days; type: cell-based; conditions: hepg2, 336 h; in short: as §3
Hepatitis C virus [9] = assay: Antiviral activity against HCV genotype 1a infected in human HuH7 cells assessed as reduction in replicon RNA levels incubated for 5 days by RT-PCR assay; type: functional, cell-based, Hepacivirus hominis; conditions: subtype 1a, Huh-7, 120 h; in short: as §1
Hepatitis C virus [10] = assay: Antiviral activity against HCV genotype 1b infected in human HuH7 cells assessed as reduction in replicon RNA levels incubated for 5 days by RT-PCR assay; type: functional, cell-based, Hepacivirus hominis; conditions: Huh-7, 120 h; in short: as §1
Hepatitis C virus [11] = assay: Antiviral activity against HCV genotype 2a infected in human HuH7 cells assessed as reduction in replicon RNA levels incubated for 5 days by RT-PCR assay; type: functional, cell-based, Hepacivirus hominis; conditions: Huh-7, 120 h; in short: as §1
Hepatitis C virus [12] = assay: Antiviral activity against HCV genotype 2b chimera with HCV genotype 1b Con1 backbone containing HCV genotype 2b NS5B gene infected in human HuH7 cells assessed as reduction in replicon RNA levels incubated for 5 days by RT-PCR assay; type: functional, cell-based, Hepacivirus hominis; conditions: Huh-7, 120 h; in short: as §1
Hepatitis C virus [13] = assay: Antiviral activity against HCV genotype 3a chimera with HCV genotype 1b Con1 backbone containing HCV genotype 3a NS5B gene infected in human HuH7 cells assessed as reduction in replicon RNA levels incubated for 5 days by RT-PCR assay; type: functional, cell-based, Hepacivirus hominis; conditions: Huh-7, 120 h; in short: as §1
Hepatitis C virus [14] = assay: Antiviral activity against HCV genotype 4a chimera with HCV genotype 1b Con1 backbone containing HCV genotype 4a NS5B gene infected in human HuH7 cells assessed as reduction in replicon RNA levels incubated for 5 days by RT-PCR assay; type: functional, cell-based, Hepacivirus hominis; conditions: Huh-7, 120 h; in short: as §1
Hepatitis C virus [15] = assay: Antiviral activity against HCV genotype 5a chimera with HCV genotype 1b Con1 backbone containing HCV genotype 5a NS5B gene infected in human HuH7 cells assessed as reduction in replicon RNA levels incubated for 5 days by RT-PCR assay; type: functional, cell-based, Hepacivirus hominis; conditions: Huh-7, 120 h; in short: as §1
Hepatitis C virus [16] = assay: Antiviral activity against HCV genotype 1b containing NS5A Y93H mutant infected in human HuH7 cells assessed as reduction in replicon RNA levels incubated for 5 days by RT-PCR assay; type: functional, cell-based, Hepacivirus hominis; conditions: Huh-7, 120 h; in short: as §1
Hepatitis C virus [17] = assay: Antiviral activity against HCV genotype 1b containing NS3 R155K mutant infected in human HuH7 cells assessed as reduction in replicon RNA levels incubated for 5 days by RT-PCR assay; type: functional, cell-based, Hepacivirus hominis; conditions: Huh-7, 120 h; in short: as §1
Hepatitis C virus [18] = assay: Antiviral activity against HCV genotype 1b containing NS5B S282T mutant infected in human HuH7 cells assessed as reduction in replicon RNA levels incubated for 5 days by RT-PCR assay; type: functional, cell-based, Hepacivirus hominis; conditions: Huh-7, 120 h; in short: as §1
Hepatitis C virus [19] = assay: Antiviral activity against HCV genotype 1b containing NS5B C316Y mutant infected in human HuH7 cells assessed as reduction in replicon RNA levels incubated for 5 days by RT-PCR assay; type: functional, cell-based, Hepacivirus hominis; conditions: Huh-7, 120 h; in short: as §1
Hepatitis C virus [20] = assay: Antiviral activity against HCV genotype 1b containing NS5B C445F mutant infected in human HuH7 cells assessed as reduction in replicon RNA levels incubated for 5 days by RT-PCR assay; type: functional, cell-based, Hepacivirus hominis; conditions: Huh-7, 120 h; in short: as §1
Hepatitis C virus [21] = assay: Antiviral activity against HCV genotype 1b containing NS5B M414I mutant infected in human HuH7 cells assessed as reduction in replicon RNA levels incubated for 5 days by RT-PCR assay; type: functional, cell-based, Hepacivirus hominis; conditions: Huh-7, 120 h; in short: as §1
Hepatitis C virus [22] = assay: Antiviral activity against HCV genotype 1b containing NS5B P495A mutant infected in human HuH7 cells assessed as reduction in replicon RNA levels incubated for 5 days by RT-PCR assay; type: functional, cell-based, Hepacivirus hominis; conditions: Huh-7, 120 h; in short: as §1
[23] = Drug metabolism in human HuH7 cells assessed as 2'-C-Me-DAPN-TP level per million cells at 50 uM incubated for 4 hrs at 37 degC by LC-MS/MS method; type: ADME, cell-based; conditions: huh-7, 4 h
In short: (§4)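 Huh-7 cells (after attachment) or freshly plated primary human hepatocytes (after overnight acclimatation), 1 × 10⁶ cells/well, exposed to 50 μM compound for 4 h at 37 °C. Cells washed twice with ice-cold PBS and extracted overnight at −20 °C in 70% methanol containing 20 nM ddATP. Mono-, di- and triphosphates quantified by LC–MS/MS as pmol/10⁶ cells; three replicates.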

[24] = Drug metabolism in human HuH7 cells assessed as 2'-C-Me-DAPN-TP level per million cells at 50 uM incubated for 4 hrs at 37 degC by LC-MS/MS method relative to DAPN; type: ADME, cell-based; conditions: huh-7, 4 h; in short: as §4
[25] = Drug metabolism in human primary hepatocytes assessed as 2'-C-Me-DAPN-TP level at 50 uM incubated for 4 hrs at 37 degC by LC-MS/MS method; type: ADME, cell-based, Hepatocyte; in short: as §4
[26] = Drug metabolism in human HuH7 cells assessed as 2'-C-Me-GTP level at 50 uM incubated for 4 hrs at 37 degC by LC-MS/MS method; type: ADME, cell-based; conditions: huh-7, 4 h; in short: as §4

SMILES: CCOC(=O)CCc1ccccc1O[P@@](=O)(N[C@@H](C)C(=O)OCC)OC[C@H]1O[C@@H](n2cnc3c(N)nc(N)nc32)[C@](C)(O)[C@H]1O
- EC50 (Hepatitis C virus [1]): 200 nM
- EC90 (Hepatitis C virus [1]): 700 nM
- CC50 (Vero): > 100000 nM
- Activity [2]: Non-toxic
- Activity [3]: Non-toxic
- CC50 (HepG2 [4]): > 50000 nM
- CC50 (HepG2 [5]): > 50000 nM
- Activity (HepG2 [6]): 150%
- Activity (HepG2 [7]): 120%
- Activity (HepG2 [8]): 110%
- EC50 (Hepatitis C virus [9]): 350 nM
- EC90 (Hepatitis C virus [9]): 740 nM
- EC50 (Hepatitis C virus [10]): 260 nM
- EC90 (Hepatitis C virus [10]): 390 nM
- EC50 (Hepatitis C virus [11]): 260 nM
- EC90 (Hepatitis C virus [11]): 700 nM
- EC50 (Hepatitis C virus [12]): 290 nM
- EC90 (Hepatitis C virus [12]): 420 nM
- EC50 (Hepatitis C virus [13]): 230 nM
- EC90 (Hepatitis C virus [13]): 390 nM
- EC50 (Hepatitis C virus [14]): 390 nM
- EC90 (Hepatitis C virus [14]): 890 nM
- EC50 (Hepatitis C virus [15]): 320 nM
- EC90 (Hepatitis C virus [15]): 640 nM
- EC50 (Hepatitis C virus [16]): 300 nM
- EC90 (Hepatitis C virus [16]): 3000 nM
- EC50 (Hepatitis C virus [17]): 320 nM
- EC90 (Hepatitis C virus [17]): 1300 nM
- EC50 (Hepatitis C virus [18]): 100 nM
- EC90 (Hepatitis C virus [18]): 230 nM
- EC50 (Hepatitis C virus [19]): 270 nM
- EC90 (Hepatitis C virus [19]): 770 nM
- EC50 (Hepatitis C virus [20]): 120 nM
- EC90 (Hepatitis C virus [20]): 250 nM
- EC50 (Hepatitis C virus [21]): 280 nM
- EC90 (Hepatitis C virus [21]): 1100 nM
- EC50 (Hepatitis C virus [22]): 80 nM
- EC90 (Hepatitis C virus [22]): 140 nM
- Drug metabolism [23]: 9.9 pmol
- fold change (FC) [24]: 13
- fold change (FC) [25]: 7

SMILES: CC(C)OC(=O)CCc1ccccc1OP(=O)(N[C@@H](C)C(=O)OC(C)C)OC[C@H]1O[C@@H](n2cnc3c(N)nc(N)nc32)[C@](C)(O)[C@H]1O (some centres not stated)
- EC50 (Hepatitis C virus [1]): 700 nM
- EC90 (Hepatitis C virus [1]): 2500 nM
- CC50 (Vero): > 100000 nM
- CC50 (HepG2 [4]): > 50000 nM
- CC50 (HepG2 [5]): > 50000 nM
- Activity (HepG2 [6]): 90%
- Activity (HepG2 [7]): 81%
- Activity (HepG2 [8]): 80%
- Drug metabolism [23]: metabolite_detected
- Drug metabolism [26]: metabolite_detected
- Drug metabolism [25]: metabolite_detected
